Screening results: PubChem BioAssay, several laboratories
Compounds with a hit are over-represented: about 6.7% of the library has one in this group of screens.
PREPL inhibitor = human PREPL enzyme inhibition | 320,000 tested, 0.68% active | recombinant PREPL, fluorescence polarization activity-based probe | Q4J6C6 | inhibition, % at 5.96 µM; in the data active = inhibition above about 43%;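 also: 0% = enzyme with DMSO and 100% = wells lacking enzyme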
Target sequence (Q4J6C6 whole entry, looked up): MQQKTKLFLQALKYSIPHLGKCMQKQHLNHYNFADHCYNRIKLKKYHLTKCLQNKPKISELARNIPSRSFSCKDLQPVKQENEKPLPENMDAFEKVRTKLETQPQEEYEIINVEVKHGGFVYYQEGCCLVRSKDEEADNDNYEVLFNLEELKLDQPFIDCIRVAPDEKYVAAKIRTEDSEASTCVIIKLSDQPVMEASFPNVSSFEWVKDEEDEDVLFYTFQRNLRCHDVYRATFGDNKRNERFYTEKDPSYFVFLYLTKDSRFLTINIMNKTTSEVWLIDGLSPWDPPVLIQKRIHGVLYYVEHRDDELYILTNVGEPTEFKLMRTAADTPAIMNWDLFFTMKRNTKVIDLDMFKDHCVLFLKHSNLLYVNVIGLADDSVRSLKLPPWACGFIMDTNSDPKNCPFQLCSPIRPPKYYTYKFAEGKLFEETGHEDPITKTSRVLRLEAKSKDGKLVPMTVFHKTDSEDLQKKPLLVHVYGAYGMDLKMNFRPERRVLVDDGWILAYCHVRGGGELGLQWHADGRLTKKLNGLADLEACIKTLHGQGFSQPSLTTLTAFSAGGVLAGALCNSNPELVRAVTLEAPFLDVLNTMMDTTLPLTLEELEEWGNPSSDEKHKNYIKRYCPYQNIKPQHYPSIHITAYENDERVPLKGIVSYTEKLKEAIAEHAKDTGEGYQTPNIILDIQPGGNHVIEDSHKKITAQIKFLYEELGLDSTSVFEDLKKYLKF
CHOP inh = CHOP inhibition in unfolded protein response. 220,000 tested, 3.8% active. AID 2732. inhibition, % at 10 µM. CHO-K1 CHOP-promoter luciferase, tunicamycin-induced, 15-18 h;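 active = compounds that reduced the stress-induced luciferase reporter signal by more than about 70% of percent inhibition, limit read from the data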;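 also: 0% = tunicamycin plus vehicle and 100% = wells without tunicamycin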
CSC inhib = cancer stem cell inhibition; cancer stem cell-like cells viability, luminescence; inhibition, % at 7.5 µM; 300,000 tested, 1.1% active; in the data active = inhibition above about 75%; tested in HMLE shEcad cells
NR3A LBD binder = NR3A (human) ligand-binding domain modulation | NR3A LBD differential scanning fluorimetry, Tm shift; 0% = protein alone, 100% = glycine-bound protein | Tm shift relative to glycine control, % at 25 µM | 340,000 tested, 2.5% active;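 active = melting temperature shift of at least 10% of the positive control shift, at one fixed dose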
Beta apoptosis = blocks beta cell apoptosis; INS-1E cytokine-induced death, ATP luminescence, 48 h; percent of positive-control rescue, neutral wells zero; protection from apoptosis, % (concentration not given with the values); 300,000 tested, 0.8% active;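 active = Every replicate reaches about 75%, or at least half do and their mean reaches it too, limit read from the data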;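 also: 0% = cytokine-treated negative control wells and 100% = positive control rescue; higher means more ATP so stronger rescue from cytokine killing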
T cruzi inh = T. cruzi replication inhibition; 300,000 tested, 1.4% active; inhibition, % (concentration not given with the values); T. cruzi beta-gal in NIH3T3, luminescence, 90 h; AID 1885;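 active = mean inhibition across valid replicates above about 55%, limit read from the data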;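 also: signal also drops with host cell toxicity which is not excluded here; 0% = plate median of DMSO wells and 100% = zero luminescence signal; higher percent means less beta-gal luminescence so fewer parasites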
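Assay system: NIH/3T3 fibroblasts plus reporter T. cruzi. Amount: NIH/3T3 cells, 5,000 per well. Buffer or medium: DMEM, 2% fetal bovine serum. Doses: compound pinned at 50 nL/well, DMSO. Schedule: ≥90 h infection period, 3 h prior cell attachment. Signal: luminescent β-galactosidase signal after 60 min lysis. Read-out: parasite load inhibition, %.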
Active calls of the source: *; ? = inconclusive; . = no result given; ! = repeats disagree.

SMILES	PREPL inhibitor	CHOP inh	CSC inhib	NR3A LBD binder	Beta apoptosis	T cruzi inh
COc1ccc(/C=C(\C#N)C(=O)OCC(=O)Nc2c(C)cccc2C)cc1	8.6	75.4*	-18.0	3.4	1.8	-3.9
Oc1ccc(C[C@H]2CNC(=S)N2CC2CCCN2C[C@H](Cc2ccc(O)cc2)N2C[C@H](Cc3ccc(O)cc3)N(CC3CCCCCC3)C2=S)cc1 (some centres undefined)	.	.	.	27.9*	.	.
O=C(N/N=C/c1cc(Cl)ccc1O)c1ccncc1	7.1	72.5*	8.7	-2.5	43.9	14.7
CC(NC(=O)c1ccco1)C(=O)N1CCN(c2ccccc2)CC1 (centres undefined)	-1.2	.	1.7	-1.7	-2.5	3.3
O=[N+]([O-])c1cc(-c2csc(NCCc3nc4cc(C(F)(F)F)ccc4n3CCCO)n2)ccc1Cl	12.5	.	1.4	17.4*	-8.2	-8.0
N#C/C(=C/c1ccc(N2CCCC2)c([N+](=O)[O-])c1)c1nc2ccccc2[nH]1	14.5	78.4*	-5.2	11.7*	2.8	11.4
CSCCC(NC(=O)c1ccc(Cl)cc1Cl)C(=O)NNC(=O)c1ccncc1 (centres undefined)	0.8	.	-5.6	-0.3	-3.1	.
CCOCCc1c(O)nc(SCCOc2ccc(C)c(C)c2)[nH]c1=O	-0.9	13.6	-12.7	1.5	-0.4	4.9
COc1cccc(/C=N/NC(=O)c2ccoc2C)c1O	21.9	55.1	13.7	-5.0	85.5*	8.8
CN(Cc1nc(-c2ccc(Cl)cc2)no1)C(=O)c1ccc2c(c1)OCO2	6.9	.	-6.4	4.6	-6.3	-10.9
CC(C)C(NC(=O)c1c(F)cccc1F)C(=O)NCCc1ccc(S(N)(=O)=O)cc1 (centres undefined)	-7.0	.	-8.6	-1.3	-7.4	-4.8
COc1ccc(Nc2nc3ccc(OC)cc3s2)cc1	20.0	4.1	.	28.4*	-5.2	0.6
CN(C)CCNS(=O)(=O)c1ccc(N2CCc3ccccc32)c([N+](=O)[O-])c1	-4.1	.	20.9	-0.2	1.3	41.6
CCOC(=O)Cc1csc(NC(=O)c2cc(=O)c3ccccc3o2)n1	-0.7	-2.0	2.5	-1.9	2.5	-14.0
CCOC(=O)C1(Cc2ccccc2)CCN(Cc2ccc(C)s2)CC1	5.3	89.9*	7.2	0.4	-10.6	10.9
COc1cc(C(=O)Nc2nc(-c3ccc(Cl)cc3)c(C)s2)ccc1OCC(=O)Nc1ccc(F)cc1	15.7	76.9*	55.8	17.7*	11.7	34.1
O=C(CC(=O)c1ccccc1)Nc1ccc([N+](=O)[O-])cc1	.	.	.	19.6*	.	.
O=c1[nH]n2c(=O)c3c([nH]c2c1N=Nc1cccc(Cl)c1)CCC3	26.8	9.2	-5.8	6.2	0.3	1.0
Cc1ccc(S(=O)(=O)NCCC(=O)Nc2ccc(Cl)c(Cl)c2)cc1C	-18.4	69.4	24.0	12.6*	-3.6	15.5
CCOC(=O)c1sc(NC(=O)c2cc(-c3ccccc3)nc3ccccc23)c(C#N)c1C	-1.5	62.1	52.7	24.3*	45.4	.
COc1cc(/C=C2/SC(=Nc3ccc(O)cc3)NC2=O)ccc1O	9.7	35.2	26.1	27.0*	34.3	19.2
Cc1cc(C)cc(N2C(=O)CC(c3ccccc3)CC2=O)c1	17.0	.	-4.1	17.3*	-3.8	.
COc1cccc(-c2cc(CC3(O)CCN(CCCc4ccccc4)CC3)on2)c1	-32.8	.	15.0	-3.5	.	24.3
Cc1ccc(C(=O)N2CCCC(CCC(=O)NCc3ccccc3F)C2)cn1 (centres undefined)	-6.0	.	-5.6	2.2	-1.7	-8.7
Cc1ccc2cc3cc(C(=O)N(CC(=O)NC4CCCC4)c4cccc(C)c4C)sc3nc2c1	-13.0	33.2	21.5	-18.2	41.8	58.1*
SMILES	PREPL inhibitor	CHOP inh	CSC inhib	NR3A LBD binder	Beta apoptosis	T cruzi inh
Cc1ccc(C(=O)c2oc3ccccc3c2NC(=O)c2cc(-c3cc(C)ccc3O)n[nH]2)cc1	9.5	71.1*	5.9	22.3*	24.2	19.2
O=C(CC12CC3CC(CC(C3)C1)C2)NC(=S)Nc1ccc(CN2CCOCC2)cc1	11.0	37.4	-15.7	2.5	3.9	81.6*
Cc1ccccc1-c1nnc(NC(=O)c2cc3ccccc3oc2=O)s1	.	-6.3	.	.	.	.
O=S(=O)(NCCOCC(F)(F)C(F)F)c1ccc2oc3ccccc3c2c1	-43.7	84.9*	-0.4	3.3	1.0	-15.4
c1cn2c(NC3CCCCC3)c(-c3ccc(SC4CCCCC4)cc3)nc2cn1	2.2	.	125.9*	-9.0	0.4	48.0
COc1ccc(C(=O)N/N=C/c2sc3ccccc3c2O)cc1	-9.3	24.3	?	5.1	96.2*	12.2
C#CCOCCOCCOCCNc1nc(N2CCN(C(=O)C(Cc3cc4ccccc4[nH]3)n3cc(C(N)Cc4ccc(O)cc4)nn3)CC2)nc(N2CCN(C(=O)C(CCC(=O)O)n3cc(C(N)C(C)CC)nn3)CC2)n1 (centres undefined)	30.9	.	16.8	0.6	-2.7	.
NC(=O)c1ncn([C@@H]2O[C@H](CNCc3ccc(-c4cc(C(F)(F)F)ccc4Cl)o3)[C@@H](O)[C@H]2O)n1	.	.	.	-0.2	.	.
C#CCOCCOCCOCCNc1nc(N2CCN(C(=O)CCCCCCCCCCNC(=O)[C@H]([C@@H](C)CC)n3cc(CCCCN=C(N)N)nn3)CC2)nc(N2CCN(C(=O)CCCCCCCCCCNC(=O)[C@H](CCCCN)n3cc(C[C@@H](C)CC)nn3)CC2)n1	57.5*	.	102.4*	.	98.3*	.
C[C@@H](NC(=O)c1[nH]cnc1C(=O)Nc1cccc(Cl)c1)c1ccccc1	-13.8	.	17.1	25.7*	1.9	.
Cc1noc(C(=O)Nc2ccc(Cl)cc2)c1Cl	3.6	.	-2.4	.	.	5.0
COc1ccc(NC(=O)Nc2cccc3c2O[C@H](CN(C)C(=O)Nc2ccccc2)[C@@H](C)CN([C@H](C)CO)C3=O)cc1	12.3	.	-7.7	1.1	0.8	.
CCOC(=O)c1c(NC(=O)CSc2n[nH]c(CNc3ccccc3)n2)sc(C)c1C	11.3	91.3*	-6.0	-3.2	0.4	9.2
Cc1ccc(NS(=O)(=O)c2sc3ccc(Cl)cc3c2C)cc1	-60.6	26.9	98.3*	16.3*	-4.8	-30.1
CC1(C)SC(=S)N(/N=C/c2ccccc2O)C1N(O)C(=O)Nc1ccccc1 (centres undefined)	-81.0	-12.7	13.8	1.1	4.5	-6.0
Cc1ccc2[nH]c3c(=O)n(CC(=O)N4CCN(C)CC4)ncc3c2c1	-3.4	.	-11.1	3.4	-3.2	-24.4
Cc1cc(C)c2sc(N(CCN(C)C)C(=O)CCS(=O)(=O)c3ccccc3)nc2c1	-2.2	.	4.1	-1.1	-4.8	30.3
CCOC(=O)c1ccc(Nc2nc(C(=O)OCC)nc3ccccc23)cc1	-14.7	0.7	6.7	-2.0	9.9	2.6
COc1ccc(NC(=O)CNC(=O)C2CCCCC2)cc1OC	4.3	.	-10.2	-2.7	-4.0	.
CCCn1c(SCC(=O)Nc2ccccc2N2CCCCC2)nc2c1c(=O)n(C)c(=O)n2C	15.2	32.4	3.4	-2.5	-28.9	16.0
O=C(c1ccc([N+](=O)[O-])s1)N1CCc2ccccc2C1	13.3	-10.8	-3.6	1.7	-14.1	84.0*
COc1ccc(OCC(O)Cn2c(=N)n(Cc3ccccc3)c3ccccc32)cc1 (centres undefined)	-25.1	56.4	15.7	1.0	28.5	0.3
CC(C)(C)OC(=O)CNC(=O)c1nc[nH]c1C(=O)NCC(=O)OC(C)(C)C	0.2	21.9	-16.9	3.8	-4.4	3.3
Cc1cc(C)n2c(SCC(O)=C(C#N)c3nc4ccccc4[nH]3)nnc2n1	.	.	.	-2.4	.	.
NC(N)=N/N=C/c1ccc2cccc(OCc3ccccc3)c2n1	-35.4	2.0	38.4	-2.2	30.1	56.5*
O=C(Nc1ccc(NC(=O)c2ccco2)c(Cl)c1)c1ccc2c(c1)OCCO2	6.5	13.1	.	31.2*	-3.1	3.0
